Assay [1] concerns glycoconjugate-lytic β-GlcNAcases from plant and human. To be noted: cited from earlier work.
The next assay addresses T1, OfHex1 (W490A) (Ostrinia furnacalis, UniProt Q06GJ0, W490A).
T1 sequence (Q06GJ0 23-594 W490A): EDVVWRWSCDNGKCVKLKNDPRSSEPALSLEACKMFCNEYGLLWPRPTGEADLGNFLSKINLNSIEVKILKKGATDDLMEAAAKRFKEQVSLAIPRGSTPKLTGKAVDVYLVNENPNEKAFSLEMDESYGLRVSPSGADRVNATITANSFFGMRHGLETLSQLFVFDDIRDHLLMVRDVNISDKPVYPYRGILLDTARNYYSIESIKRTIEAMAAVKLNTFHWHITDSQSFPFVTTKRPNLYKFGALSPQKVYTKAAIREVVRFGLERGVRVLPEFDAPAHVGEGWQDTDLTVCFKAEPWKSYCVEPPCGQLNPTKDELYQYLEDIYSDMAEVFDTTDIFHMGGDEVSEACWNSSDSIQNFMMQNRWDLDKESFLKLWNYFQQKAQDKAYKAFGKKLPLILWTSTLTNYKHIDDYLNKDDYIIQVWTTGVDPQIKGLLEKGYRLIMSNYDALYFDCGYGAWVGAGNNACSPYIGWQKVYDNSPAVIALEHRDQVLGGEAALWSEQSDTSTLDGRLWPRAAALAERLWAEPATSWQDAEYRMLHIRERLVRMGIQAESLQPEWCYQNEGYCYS
As to the kind of experiment: Inhibition of mutant OfHex1-W490A. Type of assay: biochemical. In a few lines: (§1)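 Purchased bovine Hex, recombinant O. furnacalis OfHex2 and the OfHex1 W490A mutant were assayed at 25°C with pNP-β-GlcNAc. Reactions were stopped with 0.5 M Na2CO3 and A405 was recorded. Where Ki was determined, substrate was 0.075, 0.125 and 0.2 mM, with values from linear Dixon-plot fits. W490A was also tested at 100 µM inhibitor.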

Assay [2] addresses HsHex (human glycoconjugate-lytic β-GlcNAcase) (Homo sapiens, UniProt P07686). Put plainly: Inhibition of HsHex, pNP-β-GlcNAc substrate, Dixon plots. In kind it is biochemical.
In assay [3] the target is T2, OfHex1 (chitinolytic β-GlcNAcase) (Ostrinia furnacalis, UniProt Q06GJ0).
T2 sequence (Q06GJ0 23-594): T1 sequence (Q06GJ0 23-594 W490A) with A468W
As to the kind of experiment: Inhibition of OfHex1, pNP-β-GlcNAc substrate, Dixon plots. Type of assay: biochemical. In a few lines: (§2)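 Recombinant O. furnacalis OfHex1, recombinant S. marcescens SmChb and purchased T. viride TvHex were assayed at 25°C with pNP-β-GlcNAc in 20 mM sodium phosphate, pH 6.0. After incubation, 0.5 M Na2CO3 was added and A405 measured. Ki used substrate at 0.075, 0.125 and 0.2 mM and an enzyme-specific inhibitor range. Ki and inhibition type came from linear Dixon-plot fitting.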

Assay [4] has as its target T3, SmChb (chitinolytic β-GlcNAcase) (Serratia marcescens, UniProt Q54468).
T3 sequence (Q54468 28-885): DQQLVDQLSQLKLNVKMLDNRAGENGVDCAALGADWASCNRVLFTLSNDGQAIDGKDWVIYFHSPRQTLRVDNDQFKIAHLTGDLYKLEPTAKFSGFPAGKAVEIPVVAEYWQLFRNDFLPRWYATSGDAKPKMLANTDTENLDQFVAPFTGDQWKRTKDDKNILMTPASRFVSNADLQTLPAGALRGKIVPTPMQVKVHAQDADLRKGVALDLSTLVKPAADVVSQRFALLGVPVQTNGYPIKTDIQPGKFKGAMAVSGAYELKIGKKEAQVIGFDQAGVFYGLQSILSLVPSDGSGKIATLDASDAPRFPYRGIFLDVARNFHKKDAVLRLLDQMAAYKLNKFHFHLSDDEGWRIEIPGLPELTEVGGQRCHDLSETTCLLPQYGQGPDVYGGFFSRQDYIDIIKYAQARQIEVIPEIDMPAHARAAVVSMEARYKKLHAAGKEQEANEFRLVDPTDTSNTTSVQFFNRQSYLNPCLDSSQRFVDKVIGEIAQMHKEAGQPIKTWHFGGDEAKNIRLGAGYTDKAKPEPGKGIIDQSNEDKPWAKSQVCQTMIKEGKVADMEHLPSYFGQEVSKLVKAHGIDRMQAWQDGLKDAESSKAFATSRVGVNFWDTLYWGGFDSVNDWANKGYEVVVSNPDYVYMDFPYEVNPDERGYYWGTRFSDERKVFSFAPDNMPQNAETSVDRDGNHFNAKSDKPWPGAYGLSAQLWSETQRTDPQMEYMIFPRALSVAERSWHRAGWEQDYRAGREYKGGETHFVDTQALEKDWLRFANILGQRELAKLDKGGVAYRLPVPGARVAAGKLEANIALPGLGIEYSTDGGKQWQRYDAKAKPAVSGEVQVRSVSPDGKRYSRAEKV
Put plainly: Inhibition of SmChb. Type of assay: biochemical. In a few lines: as §2

The target in assay [5] is TvHex (chitinolytic β-GlcNAcase). As to the kind of experiment: Inhibition of TvHex. Type of assay: biochemical, Trichoderma viride. The following applies: read-out: Ki for TvHex; pNP-β-GlcNAc, pH 6.0. In a few lines: as §2
Assay [6] relates to BoHex (glycoconjugate-lytic β-GlcNAcase). As to the kind of experiment: Inhibition of BoHex. In kind it is biochemical, bovine. In a few lines:
as §1

The subject of assay [7] is OfHex2 (glycoconjugate-lytic β-GlcNAcase). Put plainly: Inhibition of OfHex2. Type of assay: biochemical, O. furnacalis. Put shortly: as §1
Assay [8] has as its target T4, SpHex (chitinolytic β-GlcNAcase) (Streptomyces plicatus, UniProt O85361).
T4 sequence (O85361 1-506): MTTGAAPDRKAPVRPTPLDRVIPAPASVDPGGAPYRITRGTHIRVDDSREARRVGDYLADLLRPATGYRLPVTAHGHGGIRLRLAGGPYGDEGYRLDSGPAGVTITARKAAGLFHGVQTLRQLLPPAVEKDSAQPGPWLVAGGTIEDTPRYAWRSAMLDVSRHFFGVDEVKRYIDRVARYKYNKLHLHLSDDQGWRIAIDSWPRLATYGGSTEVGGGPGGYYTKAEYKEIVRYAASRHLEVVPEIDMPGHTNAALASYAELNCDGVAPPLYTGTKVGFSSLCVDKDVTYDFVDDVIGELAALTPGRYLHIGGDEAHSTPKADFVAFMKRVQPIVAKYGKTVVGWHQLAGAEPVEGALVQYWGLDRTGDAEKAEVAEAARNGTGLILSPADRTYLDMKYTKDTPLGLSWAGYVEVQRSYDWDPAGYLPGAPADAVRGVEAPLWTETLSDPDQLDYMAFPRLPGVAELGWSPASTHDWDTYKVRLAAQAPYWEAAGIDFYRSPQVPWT
Put plainly: Inhibition of SpHex. In kind it is biochemical.

Assay [9] concerns CeHex (glycoconjugate-lytic β-GlcNAcase). As to the kind of experiment: Inhibition of CeHex. Type of assay: biochemical, Canavalia ensformis.

Residue numbers refer to the chain shown, from its start. Where only a bound is given, the exact number is not on record here.

By Ki is commonly meant the dissociation constant of the complex between target and ligand, obtained from inhibition or displacement.

Sequence of HsHex (human glycoconjugate-lytic β-GlcNAcase) (P07686 122-311 limits assumed): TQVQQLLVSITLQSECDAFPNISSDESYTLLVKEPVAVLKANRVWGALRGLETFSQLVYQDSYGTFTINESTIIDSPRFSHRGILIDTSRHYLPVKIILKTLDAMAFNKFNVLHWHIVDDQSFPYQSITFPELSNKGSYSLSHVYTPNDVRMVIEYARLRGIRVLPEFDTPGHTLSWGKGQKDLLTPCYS
Sequence of HsHex (human glycoconjugate-lytic β-GlcNAcase) (P07686 315-556 limits assumed): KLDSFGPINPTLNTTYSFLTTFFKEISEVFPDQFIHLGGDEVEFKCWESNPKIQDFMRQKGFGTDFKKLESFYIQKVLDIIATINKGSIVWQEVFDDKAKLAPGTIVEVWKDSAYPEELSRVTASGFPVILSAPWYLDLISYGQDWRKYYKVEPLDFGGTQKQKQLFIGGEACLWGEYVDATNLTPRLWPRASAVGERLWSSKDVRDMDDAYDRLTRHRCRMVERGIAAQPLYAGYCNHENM

Take `CC(=O)NC1C(O)O[C@H](CO)[C@@H](O[C@@H]2O[C@H](CO)[C@@H](O[C@@H]3O[C@H](CO)[C@@H](O[C@H]4O[C@H](CO)[C@@H](O)[C@H](O)[C@H]4[N+](C)(C)C)[C@H](O)[C@H]3NC(C)=O)[C@H](O)[C@H]2NC(C)=O)[C@@H]1O` (stereo partly shown) [TMG-chitotriomycin]: the “Activity toward glycoconjugate-lytic β-GlcNAcases from plant and human” value in assay [1] was “not active”.

`Cc1nnc(CNCCN2C(=O)c3cccc4cccc(c34)C2=O)s1` [Q1, 2-(2-(((5-methyl-1,3,4-thiadiazol-2-yl)methyl)amino)ethyl)-1H-benzo[de]isoquinoline-1,3(2H)-dione]: the figures for the Ki (at OfHex1 (W490A); in assay [2]; in assay [3]) were above 100 µM, 2150 nM and 4280 nM, respectively. The “Inhibition of OfHex1-W490A at 100 µM” value on OfHex1 (W490A) (100 µM) is recorded as “could not inhibit”. The “Type of inhibition toward HsHex (Dixon plots)” value in [2] (Dixon plots) is listed as “competitive inhibitor”. Further, the “Type of inhibition toward OfHex1 (Dixon plots)” value in assay [3] is listed as “competitive inhibitor”.

For the compound `Cc1nnc(CNCCN2C(=O)c3cccc4c(N(C)C)ccc(c34)C2=O)s1` [Q2, 6-(dimethylamino)-2-(2-(((5-methyl-1,3,4-thiadiazol-2-yl)methyl)amino)ethyl)-1H-benzo[de]isoquinoline-1,3(2H)-dione], the inhibition constant (Ki) in assay [4] is 8.25 µM; in assay [5], 25 µM; on OfHex1 (W490A), above 100 µM; in assay [8], 74.8 µM; in [2] it was above 100000 nM; in assay [3], 310 nM. Also, the “Inhibition of BoHex” value in [6] was “does not inhibit”. The “Inhibition of OfHex2” value in [7] was “does not inhibit”. The “Inhibition of HsHex at 100 µM” value in assay [2] (100 µM) is listed as “does not inhibit”. In addition, the “Inhibition of CeHex” value in assay [9] is recorded as “does not inhibit”. Also, in assay [3], the “Type of inhibition toward OfHex1 (Dixon plots)” value was “competitive”. Besides, the “Increment in inhibitory activity against OfHex1 compared to Q1” value in [3] (Q2 versus Q1, from Ki) is 13 fold.

The record behind these values is PMC4143770 (Scientific Reports, 2014).
